Measurements published in ChEMBL document CHEMBL1142272, “Fused bicyclic pyrrolizinones as new scaffolds for human NK1 antagonists” (Bioorg Med Chem, 2008).
Activity calls are given as the source filed them. The rule behind the calls is not given here.

Columns and labels:
Meriones unguiculatus [1] = test: Brain penetration in gerbils assessed as inhibition of GR-73632-induced foot tapping at 1 mg/kg, iv; format: functional
Method in brief: (§1)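 Gerbils receive the test compound by iv injection. Hindlimb thumping (foot tapping) is then elicited by central administration of an NK1 agonist. Inhibition of the thumping is scored as % inhibition at 0 h after 1 mg/kg iv, or at 24 h after 3 mg/kg. Dose titrations at 0 and 24 h give an ID50.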

Substance-P receptor [2] = biological target: T1, Substance-P receptor (Homo sapiens, UniProt P25103); test: Displacement of [125I]L-703606 from human NK1 expressed in CHO cells; format: cell-based
T1 sequence (P25103 whole entry): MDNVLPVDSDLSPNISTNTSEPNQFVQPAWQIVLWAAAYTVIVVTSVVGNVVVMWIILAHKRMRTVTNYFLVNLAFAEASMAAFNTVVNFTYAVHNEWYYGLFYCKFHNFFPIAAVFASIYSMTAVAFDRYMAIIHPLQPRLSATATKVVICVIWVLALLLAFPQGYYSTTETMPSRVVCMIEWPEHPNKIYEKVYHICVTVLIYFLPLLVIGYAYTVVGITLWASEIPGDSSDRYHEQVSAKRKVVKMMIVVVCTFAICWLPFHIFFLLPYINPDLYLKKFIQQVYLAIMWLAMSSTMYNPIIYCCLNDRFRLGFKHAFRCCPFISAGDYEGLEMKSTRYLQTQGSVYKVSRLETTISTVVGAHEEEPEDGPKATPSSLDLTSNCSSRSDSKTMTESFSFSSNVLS

Substance-P receptor [3] = biological target: T1, Substance-P receptor; test: Displacement of [125I]L-703606 from human NK1 expressed in CHO cells in presence of 50% human serum; format: cell-based
Meriones unguiculatus [4] = test: Brain penetration in gerbils assessed as inhibition of GR-73632-induced foot tapping at 3 mg/kg, iv after 24 hrs; format: functional; method in brief: as §1
Meriones unguiculatus [5] = species on record: Meriones unguiculatus; test: Brain penetration in gerbils assessed as inhibition of GR-73632-induced foot tapping; format: functional; settings: read-out: ID50 (the source's name); method in brief: as §1
Substance-P receptor [6] = biological target: T1, Substance-P receptor; test: Displacement of [125I]L-703606 from human NK1 expressed in CHO cells at 0.1 uM; format: cell-based
Substance-P receptor [7] = biological target: T1, Substance-P receptor; test: Displacement of [125I]L-703606 from human NK1 expressed in CHO cells in presence of 50% human serum at 0.1 uM; format: cell-based

Row | SMILES | IC50 (Substance-P receptor [2]) | Activity (Substance-P receptor [3]) | further results
1 | C[C@@H](O[C@H]1CN2C(=O)N(Cc3ccccc3)C[C@H]2[C@@H]1c1ccc(F)cc1)c1cc(C(F)(F)F)cc(C(F)(F)F)c1 | 2.7 nM | inactive | Activity (Meriones unguiculatus [1]): inactive
2 | C[C@@H](O[C@H]1CN(C(=O)OC(C)(C)C)[C@@H](CO)[C@@H]1c1ccc(F)cc1)c1cc(C(F)(F)F)cc(C(F)(F)F)c1 | 0.28 nM |  | inhibition in vivo at 3 mg/kg (Meriones unguiculatus [4]): 0%; inhibition in vivo at 1 mg/kg (Meriones unguiculatus [1]): 16%
3 | C[C@@H](O[C@H]1CN2C(=O)CC[C@H]2[C@@H]1c1ccc(F)cc1)c1cc(C(F)(F)F)cc(C(F)(F)F)c1 | 0.06 nM | 2.2 nM | inhibition in vivo at 3 mg/kg (Meriones unguiculatus [4]): 100%; ED50 (Meriones unguiculatus [5]): 0.03 mg/kg; inhibition in vivo at 1 mg/kg (Meriones unguiculatus [1]): 100%
4 | C[C@H](O[C@H]1CN(C(=O)OC(C)(C)C)[C@@H](CO)[C@@H]1c1ccccc1)c1cc(C(F)(F)F)cc(C(F)(F)F)c1 |  |  | Activity (Substance-P receptor [6]): 26%
5 | C[C@@H](O[C@@H]1[C@@H](c2ccc(F)cc2)CN(C(=O)OC(C)(C)C)[C@H]1CO)c1cc(C(F)(F)F)cc(C(F)(F)F)c1 | 1.2 nM |  | 
6 | C[C@@H](O[C@@H]1[C@@H](c2ccccc2)CN2C(=O)OC[C@@H]12)c1cc(C(F)(F)F)cc(C(F)(F)F)c1 | 1.3 nM |  | Activity (Substance-P receptor [7]): 25%; Activity (Meriones unguiculatus [1]): inactive
7 | C[C@@H](O[C@@H]1[C@@H](c2ccc(F)cc2)CN2C(=O)OC[C@@H]12)c1cc(C(F)(F)F)cc(C(F)(F)F)c1 | 0.33 nM | 57 nM | Activity (Meriones unguiculatus [1]): inactive
8 | C[C@H](O[C@@H]1[C@@H](c2ccc(F)cc2)CN(C(=O)OC(C)(C)C)[C@H]1CO)c1cc(C(F)(F)F)cc(C(F)(F)F)c1 |  |  | Activity (Substance-P receptor [6]): 41%
9 | C[C@H](O[C@H]1[C@H](c2ccccc2)CN(C(=O)OC(C)(C)C)[C@H]1CO)c1cc(C(F)(F)F)cc(C(F)(F)F)c1 |  |  | Activity (Substance-P receptor [6]): 13%
10 | C[C@@H](O[C@H]1[C@H](c2ccc(F)cc2)CN(C(=O)OC(C)(C)C)[C@H]1CO)c1cc(C(F)(F)F)cc(C(F)(F)F)c1 | 4.4 nM |  | 
11 | C[C@H](O[C@@H]1[C@@H](c2ccccc2)CN(C(=O)OC(C)(C)C)[C@H]1CO)c1cc(C(F)(F)F)cc(C(F)(F)F)c1 |  |  | Activity (Substance-P receptor [6]): 26%
12 | C[C@@H](O[C@H]1CN2C(=O)N(C)C[C@H]2[C@@H]1c1ccc(F)cc1)c1cc(C(F)(F)F)cc(C(F)(F)F)c1 | 0.88 nM | 32 nM | Activity (Meriones unguiculatus [1]): inactive
13 | C[C@H](O[C@H]1CN(C(=O)OC(C)(C)C)[C@@H](CO)[C@@H]1c1ccc(F)cc1)c1cc(C(F)(F)F)cc(C(F)(F)F)c1 |  |  | Activity (Substance-P receptor [6]): 92%
14 | C[C@H](O[C@H]1[C@H](c2ccc(F)cc2)CN(C(=O)OC(C)(C)C)[C@H]1CO)c1cc(C(F)(F)F)cc(C(F)(F)F)c1 |  |  | Activity (Substance-P receptor [6]): 39%
15 | C[C@@H](O[C@@H]1[C@@H](c2ccc(F)cc2)CN2C(=O)OC[C@H]12)c1cc(C(F)(F)F)cc(C(F)(F)F)c1 | 1 nM | inactive | Activity (Meriones unguiculatus [1]): inactive
16 | C[C@@H](O[C@H]1CN2C(=O)OC[C@@H]2[C@@H]1c1ccccc1)c1cc(C(F)(F)F)cc(C(F)(F)F)c1 | 0.27 nM | 37 nM | inhibition in vivo at 1 mg/kg (Meriones unguiculatus [1]): 2.5%
17 | C[C@@H](O[C@H]1CN2C(=O)NC[C@H]2[C@@H]1c1ccc(F)cc1)c1cc(C(F)(F)F)cc(C(F)(F)F)c1 | 0.06 nM | 2 nM | inhibition in vivo at 3 mg/kg (Meriones unguiculatus [4]): 8%; inhibition in vivo at 1 mg/kg (Meriones unguiculatus [1]): 100%
18 | C[C@@H](O[C@@H]1[C@@H](c2ccccc2)CN2C(=O)OC[C@H]12)c1cc(C(F)(F)F)cc(C(F)(F)F)c1 | 1.5 nM |  | Activity (Substance-P receptor [7]): 31%; Activity (Meriones unguiculatus [1]): inactive
19 | C[C@@H](O[C@@H]1[C@@H](c2ccccc2)CN(C(=O)OC(C)(C)C)[C@H]1CO)c1cc(C(F)(F)F)cc(C(F)(F)F)c1 | 3.6 nM |  | 
20 | C[C@@H](O[C@H]1[C@H](c2ccccc2)CN(C(=O)OC(C)(C)C)[C@H]1CO)c1cc(C(F)(F)F)cc(C(F)(F)F)c1 | 7.8 nM |  | 
21 | C[C@@H](O[C@H]1CN(C(=O)OC(C)(C)C)[C@@H](CO)[C@@H]1c1ccccc1)c1cc(C(F)(F)F)cc(C(F)(F)F)c1 | 0.63 nM |  | 
22 | C[C@@H](O[C@H]1CN2C(=O)OC[C@@H]2[C@@H]1c1ccc(F)cc1)c1cc(C(F)(F)F)cc(C(F)(F)F)c1 | 0.14 nM | 37 nM | inhibition in vivo at 3 mg/kg (Meriones unguiculatus [4]): 0%; inhibition in vivo at 1 mg/kg (Meriones unguiculatus [1]): 49%
